The source of these data is ChEMBL document CHEMBL1781992, “A novel monocarbonyl analogue of curcumin, (1E,4E)-1,5-bis(2,3-dimethoxyphenyl)penta-1,4-dien-3-one, induced cancer cell H460 apoptosis via activation of endoplasmic reticulum stress signaling pathway” (J Med Chem, 2011).

The test system of one data set is Mus musculus. Description: Toxicity in ICR mouse assessed as mortality at 400 to 800 mg/kg. Type of data set: organism-based. On the set-up: dose 400-800 mg/kg. To be noted: in vivo.
In data set [1] the test system is NCI-H460. Nature of the data set: Induction of GRP78 protein expression in human NCI-H460 cells at 5 to 20 uM after 3 hrs by Western blot analysis. The class given is functional, cell-based. Summed up: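 H460 cells treated for 3 h; GRP78 protein detected by Western blot with actin as loading control.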
(In general: Immunoblotting shows a protein as a band on a membrane.)

The subject of data set [2] is NCI-H460. Nature of the data set: Induction of GRP78 mRNA expression in human NCI-H460 cells at 5 to 20 uM after 3 hrs by real time quantitative PCR analysis. The class given is functional, cell-based. Summed up: (§1)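 H460 cells treated across a concentration range for 3 h. GRP78 mRNA quantified by RT-qPCR, normalized to β-actin and expressed as percent of vehicle.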

The test system of data set [3] is NCI-H460. Nature of the data set: Induction of ATF-4 mRNA expression in human NCI-H460 cells after 3 hrs by real time quantitative PCR analysis.
The subject of data set [4] is NCI-H460. Nature of the data set: Induction of CHOP expression in human NCI-H460 cells at 15 to 20 uM after 24 hrs by Western blot analysis. The class given is functional, cell-based. Summed up: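 H460 cells treated for 24 h at the indicated concentrations; whole-cell lysates probed for CHOP by Western blot, with actin as loading control.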
Data set [5] deals with Transcription factor Jun (Homo sapiens) (UniProt P05412). Description: Induction of c-Jun phosphorylation in human NCI-H460 cells at 20 uM after 12 hrs by Western blot analysis. The class given is cell-based. The essentials:
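H460 cells cultured in RPMI 1640 with 5% heat-inactivated FBS at 37 C, 10% CO2; exposed to 20 μM for a time course. Lysed at 0 C in Tris-HCl pH 7.4 buffer with NP40, SDS, and protease/phosphatase inhibitors. Phospho-c-Jun detected by Western blot with chemiluminescence, actin as loading control; band density quantified.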

For data set [6], the system named is NCI-H460. Description: Cytotoxicity against human NCI-H460 cells after 72 hrs by MTT assay. The class given is functional, cell-based. To be noted: NCI-H460, 72 h. Summed up: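 H460 cells grown in RPMI 1640 with 5% FBS at 37 °C, 10% CO2, treated 24 h after seeding. Compounds in DMSO diluted into medium at final 100, 33.3, 11.1 and 3.7 μg/mL for 72 h. MTT (5 mg/mL in 0.9% NaCl) added for 3 h, formazan dissolved in DMSO and read at 570 nm; IC50 derived.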
In general terms: Formazan colour is commonly taken as a measure of viable cells.

Data set [7] has as its system NCI-H460. Nature of the data set: Cytotoxicity against human NCI-H460 cells transfected with lentivirus carrying CHOP siRNA assessed as reduction of cell viability at 10 uM after 24 hrs by CellTiter-Glo analysis. The class given is functional, cell-based. The essentials: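 H460 cells infected with lentivirus carrying CHOP siRNA or nonspecific siRNA; 48 h later treated with 10 μM for 24 h. Survival measured with CellTiter-Glo as percent of nontransfected DMSO-treated cells.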
A general note: Cellular ATP, detected with luciferase, serves as a proxy for viable cell number.

The test system of data set [8] is NCI-H460. Description: Antitumor activity against human NCI-H460 cells xenografted in nude Balb/cA mouse assessed as decrease in tumor volume at 10 mg/kg, ip qd for 20 days measured on day 22 relative to control. Type of data set: functional. On the set-up: scale not given: the % may be the effect or the level left. To be noted: route intraperitoneal. The essentials: (§2)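 BALB/cA nu/nu female athymic mice bearing sc right-flank xenografts (3 × 10^6 H460 cells in PBS); once-daily ip dosing began on day 10, when tumors reached 100–300 mm3. Water-soluble liposome preparation in PBS at 10 or 50 mg/kg; controls received liposome vehicle in PBS. Volume = lw²/2; T/C read on day 22. Seven mice per group, mean ± SD; Student's t test.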

In data set [9] the test system is NCI-H460. Nature of the data set: Antitumor activity against human NCI-H460 cells xenografted in nude Balb/cA mouse assessed as decrease in tumor volume at 50 mg/kg, ip qd for 20 days measured on day 22 relative to control. Set-up: scale not given: the % may be the effect or the level left. To be noted: route intraperitoneal. The class given is functional. Summed up:
as §2

Data set [10] deals with NCI-H460. Nature of the data set: Increase in p53 expression in human NCI-H460 cells at 20 uM by Western blot analysis. The class given is functional, cell-based. To be noted: TDE = time-dependent effect. The essentials:
(§3)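 H460 cells exposed to 20 μM for varying times, or to a range of concentrations for 12 h. Lysates made in Tris-HCl pH 7.4/NaCl/NP40/SDS buffer with protease and phosphatase inhibitors, then probed for p53 by Western blot with chemiluminescent detection; bands quantified by densitometry.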

The test system of data set [11] is NCI-H460. Description: Induction of GRP78 mRNA expression in human NCI-H460 cells after 3 hrs by real time quantitative PCR analysis. The class given is functional, cell-based. The essentials: as §1
The test system of data set [12] is NCI-H460. Nature of the data set: Induction of CHOP protein expression in human NCI-H460 cells after 6 to 24 hrs by Western blot analysis. The class given is functional, cell-based. Summed up:
(§4)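 H460 cells treated for 6–24 h, or across a range of concentrations. CHOP protein measured by Western blot, densitometry expressed as percent of control; Student's t test.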

Data set [13] has as its system NCI-H460. Nature of the data set: Induction of CHOP protein expression in human NCI-H460 cells at 20 uM after 6 to 24 hrs by Western blot analysis. The class given is functional, cell-based. Summed up: as §4
The test system of data set [14] is NCI-H460. Description: Induction of apoptosis in human NCI-H460 cells assessed as early apoptotic cells at 20 uM after 6 hrs by annexinV-propidium iodide staining based flow cytometric analysis relative to control. Type of data set: functional. The essentials:
(§5)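 H460 cells plated for 6 h, then treated with 5, 10 or 20 μM. Cells washed, trypsin-EDTA detached and resuspended in PBS, then stained with annexin V and propidium iodide plus RNase and 0.1% Triton X-100 for 30 min at 37 °C before flow cytometry. Figure legend gives 6 h incubation.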

For data set [15], the system named is NCI-H460. Description: Induction of apoptosis in human NCI-H460 cells assessed as late apoptotic cells at 5 uM after 6 hrs by annexinV-propidium iodide staining based flow cytometric analysis relative to control. The class given is functional. The essentials:
as §5

Data set [16] concerns NCI-H460. Nature of the data set: Induction of XBP-1 protein expression level in human NCI-H460 cells after 6 hrs by Western blot analysis. The class given is functional, cell-based. Summed up: (§6)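 H460 cells exposed to 20 μM for varying times, or to a range of concentrations for 6 h. ATF-4 and XBP-1 protein measured by Western blot with actin as loading control.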
For data set [17], the system named is NCI-H460. Nature of the data set: Induction of GRP78 mRNA expression in human NCI-H460 cells after 1 hrs by real time quantitative PCR analysis. The class given is functional, cell-based. Summed up:
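H460 cells treated across a concentration range for 1 h. GRP78 mRNA quantified by RT-qPCR, normalized to β-actin and expressed as percent of vehicle.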

The subject of data set [18] is NCI-H460. Description: Induction of CHOP protein expression in human NCI-H460 cells at 20 uM after 12 hrs by Western blot analysis. Type of data set: functional, cell-based. Summed up:
as §4

For data set [19], the system named is NCI-H460. Description: Induction of ATF-4 protein expression level in human NCI-H460 cells after 6 hrs by Western blot analysis. The class given is functional, cell-based. Summed up:
as §6

The subject of data set [20] is NCI-H460. Nature of the data set: Increase in p53 expression in human NCI-H460 cells after 1 to 12 hrs by Western blot analysis. The class given is functional, cell-based. Summed up:
as §3

Data set [21] relates to NCI-H460. Nature of the data set: Cytotoxicity against human NCI-H460 cells assessed as reduction of cell survival after 24 hrs by CellTiter-Glo analysis. The class given is functional, cell-based. Summed up:
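H460 cells (5 × 10^3/well) seeded overnight, then given fresh medium containing compound from DMSO stock (final 5, 10, 20 μM; 2.5–30 μM in the figure) for 24 h. Viability measured with CellTiter-Glo and expressed as percent of vehicle-treated cells; Student's t test.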

The subject of data set [22] is NCI-H460. Nature of the data set: Induction of apoptosis in human NCI-H460 cells after 6 hrs by Flow cytometric analysis. The class given is functional, cell-based. Summed up: as §5
Data set [23] relates to NCI-H460. Nature of the data set: Induction of XBP-1 protein level in human NCI-H460 cells at 20 uM after 6 hrs by Western blot analysis.

As usually defined, the IC50 is the point on the concentration scale where inhibition reaches its midpoint.

Activity calls are given as the source filed them. No cut-off for these calls is given here.

Transcription factor Jun (Homo sapiens), sequence (P05412 whole entry): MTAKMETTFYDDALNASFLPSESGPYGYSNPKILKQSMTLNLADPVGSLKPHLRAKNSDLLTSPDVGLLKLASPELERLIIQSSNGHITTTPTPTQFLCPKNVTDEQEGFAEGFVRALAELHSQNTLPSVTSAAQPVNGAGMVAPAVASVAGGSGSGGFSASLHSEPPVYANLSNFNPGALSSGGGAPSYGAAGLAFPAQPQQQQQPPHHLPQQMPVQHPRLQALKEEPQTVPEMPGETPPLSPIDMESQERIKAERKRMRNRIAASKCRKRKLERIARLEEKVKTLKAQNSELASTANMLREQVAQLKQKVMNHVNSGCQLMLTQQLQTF

`COc1cccc(/C=C/C(=O)/C=C/c2cccc(OC)c2OC)c1OC`: the Activity entry with Mus musculus is “Non-toxic”; in the data set on NCI-H460 [3], “Dose-dependent effect”; in the data set on NCI-H460 [8], 75.8%; with NCI-H460 [9] it was 46.5%; in the data set on NCI-H460 [10], “tde”; in the data set with NCI-H460 [11], “Dose-dependent effect”. The Activity result with NCI-H460 [12] was “Dose-dependent effect”; in the data set with NCI-H460 [14], 29.68%; in the data set with NCI-H460 [15] it was 2.62%; in the data set on NCI-H460 [16] it was “Dose-dependent effect”; in the data set on NCI-H460 [19], “Dose-dependent effect”; with NCI-H460 [20] it was “Dose-dependent effect”. Besides, the Activity entry in the data set with NCI-H460 [21] and in the data set on NCI-H460 [22] was “Dose-dependent effect” each time. The result (in the data set on NCI-H460 [1]; in the data set with NCI-H460 [2]; in the data set on NCI-H460 [4]; in data set [5]; with NCI-H460 [13]; in the data set on NCI-H460 [17]) was Active. The result in the data set on NCI-H460 [18] and with NCI-H460 [23] was Active. In the data set on NCI-H460 [6], 6.74 µM corresponded to half-maximal inhibition (IC50). The result in the data set with NCI-H460 [7] was inactive.
